Most compounds without a hit are left out; they make up all but 5.4% or so of the library.
Cav3 T inh – inhibitors of human Cav3.2 T-type calcium channel. AID 449739. 100,000 compounds, 4% hits. B-score at 10 µM. Cav3.2-expressing cells, Fluo-4 calcium fluorescence FDSS; stronger effect = lower value. O95180;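 active = single-dose well whose peak fluorescence ratio is a statistical outlier from its plate by either plate-standardised score or position-corrected B-score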
Target sequence (O95180 whole entry, looked up): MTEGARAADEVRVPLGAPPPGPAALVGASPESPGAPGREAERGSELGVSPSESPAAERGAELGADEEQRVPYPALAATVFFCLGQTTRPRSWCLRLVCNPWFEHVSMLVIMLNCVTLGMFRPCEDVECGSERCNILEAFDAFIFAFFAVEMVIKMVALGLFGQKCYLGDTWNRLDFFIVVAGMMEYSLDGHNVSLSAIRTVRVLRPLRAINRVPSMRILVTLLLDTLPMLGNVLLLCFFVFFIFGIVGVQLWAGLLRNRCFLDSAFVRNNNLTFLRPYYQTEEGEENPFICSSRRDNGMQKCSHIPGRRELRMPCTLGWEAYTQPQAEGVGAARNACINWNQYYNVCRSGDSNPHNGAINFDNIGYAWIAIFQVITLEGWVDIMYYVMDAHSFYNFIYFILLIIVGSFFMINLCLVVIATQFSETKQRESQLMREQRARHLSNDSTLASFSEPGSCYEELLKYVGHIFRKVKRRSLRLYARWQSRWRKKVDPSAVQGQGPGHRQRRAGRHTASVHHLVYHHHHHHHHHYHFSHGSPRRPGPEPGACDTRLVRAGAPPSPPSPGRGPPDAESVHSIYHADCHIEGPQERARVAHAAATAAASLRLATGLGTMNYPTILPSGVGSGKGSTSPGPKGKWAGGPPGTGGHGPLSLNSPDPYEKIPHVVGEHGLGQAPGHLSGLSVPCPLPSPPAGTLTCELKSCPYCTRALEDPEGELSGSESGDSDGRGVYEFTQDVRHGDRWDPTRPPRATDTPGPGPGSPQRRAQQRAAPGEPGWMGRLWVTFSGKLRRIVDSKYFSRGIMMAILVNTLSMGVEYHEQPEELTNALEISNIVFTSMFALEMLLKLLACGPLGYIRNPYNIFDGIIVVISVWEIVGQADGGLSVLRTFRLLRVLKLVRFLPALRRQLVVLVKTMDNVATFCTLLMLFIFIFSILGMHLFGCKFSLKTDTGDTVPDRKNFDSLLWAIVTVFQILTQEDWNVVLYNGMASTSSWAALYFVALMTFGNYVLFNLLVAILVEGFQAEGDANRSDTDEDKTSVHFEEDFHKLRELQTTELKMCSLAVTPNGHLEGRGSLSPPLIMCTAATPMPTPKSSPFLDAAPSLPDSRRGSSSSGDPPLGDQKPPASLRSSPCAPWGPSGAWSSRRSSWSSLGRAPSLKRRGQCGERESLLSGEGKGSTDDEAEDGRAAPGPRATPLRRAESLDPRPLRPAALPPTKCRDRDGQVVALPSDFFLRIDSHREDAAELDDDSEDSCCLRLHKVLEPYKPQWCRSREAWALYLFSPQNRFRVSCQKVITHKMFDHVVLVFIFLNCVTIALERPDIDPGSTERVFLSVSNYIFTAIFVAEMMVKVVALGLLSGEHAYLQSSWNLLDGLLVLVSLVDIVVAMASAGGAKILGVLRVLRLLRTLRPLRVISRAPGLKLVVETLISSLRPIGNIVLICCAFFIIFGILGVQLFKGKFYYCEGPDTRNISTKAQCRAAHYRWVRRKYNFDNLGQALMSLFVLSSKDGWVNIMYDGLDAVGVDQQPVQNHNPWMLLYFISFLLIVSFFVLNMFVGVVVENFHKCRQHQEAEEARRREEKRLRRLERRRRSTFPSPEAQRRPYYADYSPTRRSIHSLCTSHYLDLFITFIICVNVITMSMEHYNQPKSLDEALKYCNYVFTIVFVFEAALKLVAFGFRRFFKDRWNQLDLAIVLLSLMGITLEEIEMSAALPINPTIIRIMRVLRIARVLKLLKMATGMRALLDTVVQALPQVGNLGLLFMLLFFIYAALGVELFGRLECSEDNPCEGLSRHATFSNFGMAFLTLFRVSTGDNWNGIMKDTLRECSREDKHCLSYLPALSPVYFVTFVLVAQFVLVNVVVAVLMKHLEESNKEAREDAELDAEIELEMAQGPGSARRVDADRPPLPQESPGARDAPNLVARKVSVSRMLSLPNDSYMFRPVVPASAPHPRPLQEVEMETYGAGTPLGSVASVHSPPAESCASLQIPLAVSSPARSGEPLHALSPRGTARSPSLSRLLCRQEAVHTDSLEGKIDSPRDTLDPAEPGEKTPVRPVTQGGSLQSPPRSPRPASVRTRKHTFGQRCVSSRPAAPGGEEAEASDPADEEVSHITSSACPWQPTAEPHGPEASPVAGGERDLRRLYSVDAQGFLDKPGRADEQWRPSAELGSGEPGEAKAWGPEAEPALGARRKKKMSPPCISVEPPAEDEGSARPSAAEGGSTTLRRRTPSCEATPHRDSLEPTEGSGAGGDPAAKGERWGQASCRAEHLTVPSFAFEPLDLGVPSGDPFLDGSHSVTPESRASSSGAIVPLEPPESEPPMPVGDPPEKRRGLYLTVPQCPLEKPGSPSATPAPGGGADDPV
EphB4 antag – blocks human EphB4 binding to ephrin-B2; 97,000 compounds, 0.15% hits; EphB4 LBD / TNYL-RAW-Alexa532 peptide, fluorescence polarization; inhibition, % at 7 µM;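 active = inhibition above the screen-wide mean inhibition plus 3 SD, cut at about 15% in these data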;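 also: 0% = DMSO wells and 100% = excess unlabeled TNYL-RAW peptide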
DAT uptake mod – human DAT dopamine uptake with cocaine, either direction; Q01959; LLC-PK1 hDAT cells, [14C]-dopamine uptake with cocaine IC80; actives deviate in either direction; B-score at 10 µM; 110,000 compounds, 1.3% hits; AID 449768;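 active = Z score or B-score, a plate-position-corrected score, falls beyond the plate's 99.7% confidence bounds, in either direction; inactive = both scores lie inside the 99.7% bounds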;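 also: scored against the spread of the other compound wells on the same plate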
HIV Rev-RRE inh – HIV Rev-RRE protein-RNA interaction inhibition | 97,000 compounds, 0.79% hits | P05866 | Rev peptide-RRE RNA binding, FRET | AID 704 | inhibition, % at 8 µM;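 active = inhibition above the screen-wide mean plus 3 SD, cut at about 35% in these data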;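 also: 0% = median DMSO wells and 100% = median Neomycin B control wells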
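Probe or stimulus: fluorescein-Rev peptide as binding partner; assay system: Cy5-tagged RRE RNA duplex with fluorescein-tagged Rev peptide; timing: 5 min compound–RNA preincubation, then 15 min with peptide, 25 °C; medium: HEPES pH 7.5 buffer with KCl, MgCl2, NaCl and EDTA; signal: fluorescein-to-Cy5 FRET, 480 nm excitation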
Starred values were filed as active, the others as inactive; nt = no result given; [ ] = remark or other dose.

SMILES	Cav3 T inh	EphB4 antag	DAT uptake mod	HIV Rev-RRE inh
Cc1cc2ccccc2n1CCNC(=O)Cc1ccccc1	-0.14	-2	0.1	-1
COc1ccc(-c2cnn3c4c(c(C)nc23)CCN4C(C)C)cc1OC	0.93	0	0.96	-6
CCn1c2ccccc2c2nc3ccccc3nc21	0.18	4	0.22	15
CCCC(=O)Nc1ccc(C(=O)Nc2nnc(COCC)s2)cc1	1.1	6	-7.8*	0
COc1cc2c(cc1NC(=O)CCCN1C(=O)CCC1=O)oc1ccccc12	0.25	5	2.7*	3
CN(C(=O)CSc1ncccc1C(=O)O)c1ccccc1	-3.5*	0	-0.33	8
O=C(NN=C1C2CC3CC(C2)CC1C3)c1cc(Cl)ccc1O	nt	0	0.046	9
COc1ccc(-c2csc(NCCc3nc4cc(C(=O)NCCCO)ccc4n3Cc3ccc(C)cc3)n2)cc1	-0.57	nt	2.4	nt
CCc1ccc(/C=N/NC(=O)c2cc(C3CC3)nc3ccc(Br)cc23)s1	-5.2*	0	0.76	9
CCOC(=O)c1c(-c2ccccc2)oc2cc(CN(C)C)c(O)c(CN(C)C)c12	nt	6	nt	58*
O=C(Cc1ccccc1[N+](=O)[O-])NCc1ccccc1Cl	0.072	0	-0.0041	10
Oc1cccc(O)c1O	0.86	nt	0.15	nt
CC1(C)CC(=O)C2=C(C1)N(Cc1ccccc1)C(=O)C2(NC(=O)C(C)(C)C)C(F)(F)F (stereo unspecified)	1.8	0	-0.037	-2
CC(NC(=O)CCSc1nc(-c2ccc3c(c2)OCO3)cc(C(F)(F)F)n1)c1ccccc1 (stereo unspecified)	-5.2*	2	0.8	1
O=C(NCCSCc1ccc(Cl)cc1Cl)c1ccc(CN2CCOCC2)cc1	-4.3*	-1	3.2*	4
COCCCn1c(SCc2ccccc2)nc2cc(OC)c(OC)cc2c1=N	-0.15	3	8.2*	5
O=c1c2c(-c3ccccc3)csc2ncn1/N=C/c1c2ccccc2cc2ccccc12	-1.8	-3	-0.11	4
CC(C)(Oc1ccc(Cl)cc1)C(=O)N1CCN(c2ccccn2)CC1	-4.5*	1	nt	7
OC1(c2ccc(F)cc2)CCN(Cc2nnnn2Cc2cccs2)CC1	-0.46	-2	0.52	12
COC(=O)CN1CCN(C(c2ccccc2)c2ccccc2)CC1	1.3	-8	0.37	1
Cc1ccccc1C1CC(c2ccccc2OC(F)F)Nc2ncnn21 (stereo unspecified)	-4.1*	nt	1.4	nt
Cc1cc(C)cc(CC(Cc2nc3ccccc3[nH]2)c2nc3ccccc3[nH]2)c1 (stereo unspecified)	-6.7*	-8	1.1	14
Nn1cc(-c2ccccc2)nc1SCC(=O)NCCN1C(=O)CSC1=O	0.52	-2	0.82	6
Cc1cccc(NC(=O)c2cc3n(n2)C(C(F)(F)F)CC(c2ccc4c(c2)OCO4)N3)c1 (stereo unspecified)	-7.3*	3	1.4	13
O=C(Nc1ccccc1N1CCOCC1)c1ccccc1NS(=O)(=O)c1ccc(F)c(F)c1	-4*	4	-1.7	1
SMILES	Cav3 T inh	EphB4 antag	DAT uptake mod	HIV Rev-RRE inh
O=C1CCC(C(=O)OCC(=O)N2N=C3/C(=C/c4ccccc4)CCCC3C2c2ccccc2)N1 (stereo unspecified)	-2.2	-1	1.7	2
Cc1cc(=O)[nH]c(SCC(=O)Nc2ccccc2C#N)c1C#N	-0.18	1	0.00081	6
COC(=O)CN(c1ccc(F)cc1)S(=O)(=O)c1ccc2c(c1)OCCO2	-0.09	5	-0.016	3
Cc1cc(=O)oc(C)c1C(=O)Nc1ccc2nsnc2c1	0.12	-2	0.14	9
CC1(C)CC(=O)C=C(OC(=O)c2ccc(Cl)cc2)C1	-0.0055	-2	0.016	3
Cc1ccc(NC(=O)Cc2ncc(C(F)(F)F)cc2Cl)cc1Cl	-4.8*	-1	-0.42	-2
Cc1cc(NC(=O)CCC(=O)N(Cc2ccco2)C(C(=O)NC2CCCCC2)c2ccccc2)no1 (stereo unspecified)	-4.4*	-4	-0.48	1
CN(C)/C=N/c1c(C#N)cnn1-c1ncnc2sc(-c3ccccc3)cc12	-0.27	-15	3.2*	1
CCCCCSc1nnc(-c2cc(Br)ccc2N)c(=O)[nH]1	-5*	-7	-0.33	-1
CCN(CC)c1ncnc2sc(C(=O)N3CCN(c4ccccc4)CC3)c(C)c12	-0.21	nt	0.042	nt
CC1CCCN(c2nc3ccccc3nc2C(C#N)S(=O)(=O)c2cccs2)C1 (stereo unspecified)	-5.9*	3	-0.52	15
COc1ccc(NC(=O)C(c2ccccc2)N(C)C(=O)c2cnccn2)cc1 (stereo unspecified)	-4.2*	nt	0.78	nt
O=C(c1ccc(F)cc1)C1CCN(CCn2c(=S)[nH]c3ccccc3c2=O)CC1	-4.8*	nt	0.51	nt
O=C(CN1C(=O)C2CC=CCC2C1=O)Nc1ccc(S(=O)(=O)NC2=NCCCCC2)cc1 (stereo unspecified)	1.8	-4	-8.1*	2
N#CC1=C(N)SC(N)=C(C#N)C1c1cccc(O)c1	0.03	5	0.24	74*
Cc1ccc(NC(=O)C2=C(O)c3ccccc3N(C)S2(=O)=O)cc1	-0.86	6	2.2	9
COC(=O)C1=C(C(=O)OC)[C@@H]2N(Cc3ccccc3)c3ccccc3[C@@]23C[C@@H](C(=O)OC)N(C(=O)c2cc(C)oc2C)C3=N1	-3*	nt	0.55	nt
O=C(c1ccc(CNS(=O)(=O)c2ccccc2)cc1)N1CCN(Cc2ccccc2)CC1	0.046	4	1.2	12
O=C(Nc1ccc(Oc2cccnc2)cc1)c1ccccc1F	-0.034	-2	-0.18	-3
CC(C)(CO)Nc1ccc([N+](=O)[O-])cc1[N+](=O)[O-]	0.033	-7	-2.6*	5
CCCOc1ccc2oc(=O)c3c(c2c1)CCCN3C(=O)CN1CCCC(C(=O)OCC)C1 (stereo unspecified)	-0.37	8	0.49	2
O=C(CSC1=NCCS1)Nc1ccc(S(=O)(=O)N2CCCCCC2)cc1	-4.4*	2	0.41	16
CC1Cc2ccccc2N1C(=O)c1cc2sccc2n1Cc1ccc(F)cc1 (stereo unspecified)	-5.6*	3	-0.18	21
CCOc1cc(S(=O)(=O)N2CCC(C(N)=O)CC2)ccc1F	0.66	5	-0.051	1
CCOC(=O)Cc1csc(NC(=O)NC2(C(F)(F)F)Oc3ccc(Cl)cc3O2)n1 (stereo unspecified)	0.61	4	0.9	20
COc1cc(-c2nnc(SCC3(c4ccccc4)OCCO3)o2)cc(OC)c1OC	-1.3	-6	1.4	7
CCOC(=O)C1Cn2c(nc3c(c2=O)C2(CCCC2)Cc2ccccc2-3)S1 (stereo unspecified)	-5.4*	2	0.31	5
CCOC(=O)c1sc(N)c(C#N)c1COC(=O)CNC(=O)c1cc(OC)c(OC)c(OC)c1	nt	-2	0.8	53*
O=C(OCC(=O)N1CCN(C(=O)c2ccco2)CC1)c1cc(-c2ccccc2)nc2ccccc12	-0.12	5	1.1	7
Cc1ccc2[nH]c3c(c2c1)CN(C(=O)CN1CCN(Cc2ccc4c(c2)OCO4)CC1)CC3	-1.2	-6	0.17	4
